Among the data in ChEMBL document CHEMBL4330165, “Absolute Configuration of Bioactive Azaphilones from the Marine-Derived Fungus Pleosporales sp. CF09-1” (2019) are MIC values, retold here.

Format in all cases: functional
The subject of one assay is Alternaria brassicicola. The experiment in a line: Antifungal activity against Alternaria brassicicola CICC 2646 after 48 hrs by broth dilution assay. Conditions: CICC 2646, 48 h. A digest of the protocol: (§1)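 Conventional broth dilution. Fungi were grown on PDA at 28 °C for 72 h. Seed culture was diluted in PYG (peptone 1.0%, glucose 2.0%, yeast extract 1.0%) in 96-well plates. DMSO stocks (10 mg/mL) were serially diluted to in-test 0.78–100 μg/mL. Plates were incubated 48 h at 28 °C, humidified. Ketoconazole was the positive control and DMSO the negative control. MIC was the endpoint.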
(Dilution methods test growth across graded concentrations, often in twofold steps.)

Another assay deals with Botryosphaeria dothidea. Nature of the assay: Antifungal activity against Botryosphaeria dothidea CICC 2678 after 48 hrs by broth dilution assay. As to conditions: CICC 2678, 48 h. The method in brief:
as §1

For the next assay, the system named is Fusarium oxysporum. The experiment in a line: Antifungal activity against […] oxysporum CICC 41029 after 48 hrs by broth dilution assay. Conditions: CICC 41029, 48 h. A digest of the protocol:
as §1

The next assay concerns Vibrio alginolyticus. The experiment in a line: Antibacterial activity against Vibrio alginolyticus CICC 21664 after 48 hrs by broth dilution method. Conditions: CICC 21664, 48 h. A digest of the protocol:
(§2)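 Microbroth dilution in LB medium (peptone 10 g/L, yeast extract 5 g/L, NaCl 10 g/L). Ciprofloxacin served as positive control. MIC was read as the endpoint.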

A further assay relates to Vibrio anguillarum. Nature of the assay: Antibacterial activity against Vibrio anguillarum CICC 10475 after 48 hrs by broth dilution method. The method in brief: as §2
The test system of the next assay is Vibrio parahaemolyticus. Nature of the assay: Antibacterial activity against Vibrio parahaemolyticus CICC 10552 after 48 hrs by broth dilution method. The method in brief: as §2

In brackets after ≈: the same amount, converted by molar mass.

As for `C/C=C(\C)[C@H](OC(C)=O)[C@H](C)C(=O)O[C@@]1(C)C(=O)C=C2C=C(C3=C(C)CCCC3=O)OC=C2C1=O`, the MIC against Alternaria brassicicola amounted to 13 µg/mL (≈ 26.9 µM); with Botryosphaeria dothidea it was 13 µg/mL (≈ 26.9 µM); in the assay on Fusarium oxysporum, 6.3 µg/mL (≈ 13.1 µM).

With `C/C=C(\C)[C@H](OC(C)=O)[C@H](C)C(=O)O[C@@]1(C)C(=O)C=C2C=C(c3c(C)cccc3O)OC=C2C1=O`, the results for the MIC against Alternaria brassicicola, against Botryosphaeria dothidea and against Fusarium oxysporum were 6.3 µg/mL (≈ 13.1 µM), 3.1 µg/mL (≈ 6.45 µM) and 25 µg/mL (≈ 52 µM), respectively.

On to `C/C=C(\C)[C@H](OC(C)=O)[C@H](C)C(=O)O[C@@]1(C)C(=O)C2=COC(C3=C(C)CCCC3=O)=CC2=C(Cl)C1=O`, for which the MIC was 1.6 µg/mL (≈ 3.09 µM) against Alternaria brassicicola, 13 µg/mL (≈ 25.1 µM) in the assay with Botryosphaeria dothidea and 1.6 µg/mL (≈ 3.09 µM) in the assay on Fusarium oxysporum.

Turning to `CO[C@@H]1CO[C@@]2(CC3=CC(=O)[C@@](C)(O)[C@@H](OC(=O)c4c(C)cc(O)cc4O)[C@@H]3CO2)C1`, the MIC was greater than 50 µg/mL in the assay on Alternaria brassicicola, greater than 50 µg/mL in the assay with Botryosphaeria dothidea, greater than 50 µg/mL against Fusarium oxysporum and 25 µg/mL (≈ 57.5 µM) against Vibrio alginolyticus.

With `CO[C@H]1CO[C@@]2(CC3=CC(=O)[C@@](C)(O)[C@@H](OC(=O)c4c(C)cc(O)cc4O)[C@@H]3CO2)C1`, the MIC with Alternaria brassicicola is greater than 50 µg/mL; in the assay on Botryosphaeria dothidea, greater than 50 µg/mL; in the assay with Fusarium oxysporum it was greater than 50 µg/mL; against Vibrio alginolyticus it was 25 µg/mL (≈ 57.5 µM).

Turning to `COC(CO)CC1=CC2=CC(=O)[C@@](C)(O)[C@@H](OC(=O)c3c(C)cc(O)cc3O)[C@@H]2CO1` (stereo in doubt; 6), the MIC was determined as 13 µg/mL (≈ 29.9 µM) with Vibrio anguillarum and 6.3 µg/mL (≈ 14.5 µM) in the assay on Vibrio parahaemolyticus.

Regarding `COC(CO)CC1=CC2=CC(=O)[C@@](C)(O)[C@@H](OC(=O)c3c(C)cc(O)cc3O)[C@@H]2CO1` (stereo in doubt; 7), the MIC amounted to 6.3 µg/mL (≈ 14.5 µM) with Vibrio anguillarum and 25 µg/mL (≈ 57.5 µM) in the assay with Vibrio parahaemolyticus.

For the molecule `O=C(O)c1cn(C2CC2)c2cc(N3CCNCC3)c(F)cc2c1=O` [CIPROFLOXACIN], the MIC was 6.3 µg/mL (≈ 19 µM) in the assay with Vibrio anguillarum (Vibrio anguillarum, CICC 10475, 48 h, read-out: MIC); 3.1 µg/mL (≈ 9.36 µM) in the assay with Vibrio parahaemolyticus (Vibrio parahaemolyticus, CICC 10552, 48 h, read-out: MIC); 13 µg/mL (≈ 39.2 µM) in the assay on Vibrio alginolyticus.

As for `CC(=O)N1CCN(c2ccc(OCC3COC(Cn4ccnc4)(c4ccc(Cl)cc4Cl)O3)cc2)CC1` (configuration not stated) [KETOCONAZOLE], the results for the MIC against Alternaria brassicicola, with Botryosphaeria dothidea and against Fusarium oxysporum were 3.1 µg/mL (≈ 5.83 µM), 3.1 µg/mL (≈ 5.83 µM) and 6.3 µg/mL (≈ 11.9 µM), respectively.

In general, MIC refers to the least concentration at which growth counts as inhibited.
